Sampled rows, rich in hits. Any-hit rate of the full collection: about 2.7%.
zVAD death inh – blocks zVAD induced death of L929 cells. L929 zVAD necroptosis rescue, ATP luminescence, 24 h; with zVAD 60 µM. viability rescue, % at 10 µM. 0.38% of 220,000 active;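 active = activation, scaled between plate controls, above about 75%, limit read from the data; inactive = activation under that limit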
Wee1 degr inh – inhibitors of human Wee1 degradation; HeLa Luc-Wee1K328M stability, luciferase luminescence; 100% = proteasome inhibitor MG132 effect; reporter increase, % at 5 µM; 1.2% of 220,000 active;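 active = activation above the mean of all tested compounds plus 3 SD, set per screening run, cut at about 8.8% in these data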;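 note: cells exposed to compound for 20 h before luminescence read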
p97 ATPase inh – inhibitors of human p97 ATPase | recombinant p97 ATPase, Kinase-Glo ATP luminescence, 3 h | inhibition, % at 8 µM | 0.42% of 220,000 active | AID 1481; in the data active = inhibition above about 15%
TNF necrop inh – blocks TNF-alpha induced death of Jurkat FADD-/- cells; activation (protection from cell death), % at 10 µM; 0.068% of 220,000 active; Jurkat FADD-/- TNF necroptosis rescue, ATP luminescence, 24 h; 0 = TNF only, 100 = no-TNF cells;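 active = activation, meaning protection from cell death, of at least 50% relative to plate controls; inactive = activation below 50%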;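 note: necroptosis triggered by 40 ng/mL TNF-alpha added together with compound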
RBBP9 inh – inhibitors of human serine hydrolase RBBP9; 0.2% of 220,000 active; inhibition, % at 7.94 µM; O75884; recombinant RBBP9, FP-Rh probe fluorescence polarization; AID 1515;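 active = inhibition above the campaign mean of all tested compounds plus 3 SD, cut at about 14% in these data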
Target sequence (O75884 whole entry, looked up): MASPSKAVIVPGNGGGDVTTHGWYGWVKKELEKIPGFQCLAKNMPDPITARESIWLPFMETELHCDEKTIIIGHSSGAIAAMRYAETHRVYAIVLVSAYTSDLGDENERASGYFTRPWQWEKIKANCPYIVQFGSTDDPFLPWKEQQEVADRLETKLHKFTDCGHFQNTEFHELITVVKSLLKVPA
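system = RBBP9 protein | input = RBBP9 at 2.5 µM in dispensed solution, before mixing | measured by = fluorescence polarization (mP), excitation 525 nm, emission 598 nm | incubation = enzyme-compound preincubation 30 min, then probe labeling 45 min, 25 °C | buffer or medium = Tris-NaCl-Pluronic buffer, pH 8.0 | compound = single dose 7.94 µM | also added = FP-Rh probe, 375 nM dispensing solution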
M18AAP inhibitor – blocks P. falciparum M18 aspartyl aminopeptidase | recombinant PfM18AAP, H-Glu-NHMec fluorogenic cleavage | inhibition, % at 7.35 µM | 1.2% of 290,000 active | AID 1822;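 active = inhibition above the campaign mean inhibition over all tested compounds plus 3 SD, cut at about 28% in these data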
p97 confirm – confirmation of human p97 ATPase inhibitors. 44% of 760 active. shares compounds with p97 ATPase inh. inhibition, % at 8 µM. AID 1517. recombinant p97 ATPase, Kinase-Glo ATP luminescence;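 active = percent inhibition of p97 ATPase above a set limit, the primary screen's mean plus 3 SD, cut at about 15% in these data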
Of the large screens only hits and unclear results are named; the others gave an inactive call (follow-up assays come after a bar, where shown).

C=CCc1c(C)nc(-c2ccccc2)nc1N/N=C/c1ccccc1	none
CN1CCN(CCCNC(=O)c2cn(C3CCCCC3)c(=O)c3c2c2ccccc2n3C)CC1	p97 ATPase inh 23 | p97 confirm inactive
N=c1sccn1CC(=O)Nc1ccc2c(c1)CCC2	none
Cc1ccc(C(=O)NCCN2C3=NC[C@@H](Cc4ccccc4)N3C[C@H]2Cc2ccc(O)cc2)cc1Br	p97 ATPase inh 20 | p97 confirm inactive
CCc1nc2oc3ccccc3c(=O)c2c(=O)n1-c1ccc(C)cc1	none
CC(Sc1nnc(Nc2ccccc2)s1)C(=O)Nc1nc(-c2ccccc2)cs1 (centres undefined)	none
O=C(NC1(O)C(=O)c2ccccc2C1=O)c1ccc(C(F)(F)F)cc1	p97 ATPase inh 27 | p97 confirm 28
CCOc1cccc2cc(C(=O)NCc3ccc(OC)cc3)c(=N)oc12	none (no result: zVAD death inh, Wee1 degr inh, p97 ATPase inh, TNF necrop inh, RBBP9 inh)
Cc1ccc(-c2cc(C(=O)NN3CCOCC3)c3cc(Br)ccc3n2)o1	none
Cc1cc(NC(=O)c2ccc3c(c2)OCCO3)ccc1NC(=O)c1cc2ccccc2o1	p97 ATPase inh 16 | p97 confirm 15
Cc1[nH]c2ccccc2c1C(=O)COC(=O)c1ccc([N+](=O)[O-])s1	p97 ATPase inh 39 | p97 confirm 31
CC(C)(C)OC(=O)N/N=C/c1cccn1-c1ccc([N+](=O)[O-])cc1	p97 ATPase inh 16 | p97 confirm inactive
COC(=O)C1=C(C)NC(=S)NC1/C=C/c1ccccc1 (centres undefined)	none
O=S(=O)(NC(=NCc1ccccc1)c1ccc(F)cc1)c1ccc(Cl)cc1	none
CC(Sc1ccsc1[N+](=O)[O-])C(=O)NCc1ccccc1 (centres undefined)	p97 ATPase inh 16 | p97 confirm inactive
Cc1ccc(C)c(S(=O)(=O)c2c[nH]c(=S)[nH]c2=O)c1	none (no result: zVAD death inh, Wee1 degr inh, p97 ATPase inh, TNF necrop inh, RBBP9 inh)
Cc1csc(NC(=O)CSCC(=O)O)c1-c1nc2ccccc2s1	p97 ATPase inh 16 | p97 confirm 19
COc1ccc(NC(=O)Oc2cc(C)ccc2C(C)C)cc1	none
CCOC(=O)c1c(CN(C)C)n(-c2ccccc2)c2cc(Br)c(OC)cc12	none
N#Cc1c(NC(=O)c2cccnc2)sc2c1CCC2	none
O=C(Nc1ccc(NC(=O)c2cc3ccccc3o2)cc1)c1ccc2c(c1)OCCO2	none
CC(=O)Nc1cccc(-c2cn3ccc(C)cc3n2)c1	p97 ATPase inh 17 | p97 confirm 21
Cc1ccc2c(c1)N(CC(=O)NCCCN1CCCCC1)C(=O)CO2	none (no result: zVAD death inh, Wee1 degr inh, p97 ATPase inh, TNF necrop inh, RBBP9 inh)
O=C(Cc1ccccc1)NC1(O)C(=O)c2ccccc2C1=O	p97 ATPase inh 16 | p97 confirm 15
COc1cc(CNc2ccc(O)cc2)cc(Br)c1OCc1ccccc1F	p97 ATPase inh 15 | p97 confirm inactive
COC(=O)/C=C1/S/C(=N/NC(=O)c2ccc(Cl)cc2Cl)NC1=O	p97 ATPase inh 22 | p97 confirm 21
Cc1cc(Nc2nc3ccccc3nc2Cl)n(-c2ccccc2C)n1	p97 ATPase inh 15 | p97 confirm inactive
CC(C)OC(=O)CSc1n[nH]c(-c2cccnc2)n1	p97 ATPase inh 15 | p97 confirm inactive
Cc1ccc(C(=O)NC2(O)C(=O)c3ccccc3C2=O)cc1C	p97 ATPase inh 26 | p97 confirm 26
O=C(O)c1ccc(NC(=S)NCc2ccccc2)cc1	none (no result: zVAD death inh, Wee1 degr inh, p97 ATPase inh, TNF necrop inh, RBBP9 inh)
CCN(CC)c1ccc(/C=N/n2c(C)nc3ccccc3c2=O)cc1	none (no result: zVAD death inh, Wee1 degr inh, p97 ATPase inh, TNF necrop inh, RBBP9 inh)
Fc1ccc(-c2n[nH]c(=S)c3ccccc23)cc1	none
CCCCCC(=O)Nc1sc(C)c(C)c1C#N	none
CC1CCc2nc(N)c(C#N)c(-c3cccnc3)c2C1 (centres undefined)	p97 ATPase inh 26 | p97 confirm inactive
NCCNc1ccc([N+](=O)[O-])c(NC2CC2)c1	p97 ATPase inh 17 | p97 confirm inactive
CCOc1cc(/C=C2/C(=O)N(c3ccccc3)N=C2C)ccc1OC(=O)c1ccco1	p97 ATPase inh 27 | p97 confirm inactive
COc1ccc(C(=O)CSc2[nH]c(=O)cc(C(F)(F)F)c2C#N)cc1	none
CNCC(=O)N(CC(C)C)c1c(N)n(CC(C)C)c(=O)[nH]c1=O	none
Cc1cc(-c2onc3ccc(Cl)cc23)ccc1O	none (no result: zVAD death inh, Wee1 degr inh, p97 ATPase inh, TNF necrop inh, RBBP9 inh)
Cc1ccc(NC(=S)N2CCN(S(=O)(=O)c3ccc(F)cc3)CC2)cc1	none (no result: zVAD death inh, Wee1 degr inh, p97 ATPase inh, TNF necrop inh, RBBP9 inh)
CCn1c(/C=C/N(C(C)=O)c2ccccc2)[n+](CCCS(=O)(=O)[O-])c2cc(Cl)c(Cl)cc21	p97 ATPase inh 18 | p97 confirm inactive
Nc1cccc2cnccc12	p97 ATPase inh 16 | p97 confirm inactive
CC(=O)c1ccc2c(c1)C1C=CCC1C(C(=O)O)N2 (centres undefined)	p97 ATPase inh 20 | p97 confirm 30
C/C(=N\NC(=O)c1ccc(NS(=O)(=O)c2cccs2)cc1)c1ccccc1	none
COc1ccccc1CNC(=O)C(C)Sc1ccsc1[N+](=O)[O-] (centres undefined)	p97 ATPase inh 20 | p97 confirm inactive
NC(=O)CSc1nnc(-c2cc(-c3cccs3)nc3ccccc23)o1	none
O=S1(=O)Nc2c(ccc3cccnc23)-c2ccccc21	p97 ATPase inh 23 | p97 confirm 32
OCC#Cc1ncc(C(F)(F)F)cc1Cl	p97 ATPase inh 28 | p97 confirm 33
COc1ccc(NC2=CC(=O)CC(C)(C)C2)cc1OC	none
COc1ccc(S(=O)(=O)O/N=C2\CCCc3ccccc32)cc1	p97 ATPase inh 18 | p97 confirm inactive
O=C(CCNC(=O)c1ccc(Br)cc1)NCC1COc2ccccc2O1 (centres undefined)	none (no result: zVAD death inh, Wee1 degr inh, p97 ATPase inh, TNF necrop inh, RBBP9 inh)
COc1ccc(F)cc1S(=O)(=O)NCC1CCCO1 (centres undefined)	none (no result: zVAD death inh, Wee1 degr inh, p97 ATPase inh, TNF necrop inh, RBBP9 inh)
C/C(=N\NC(=O)c1ccc(NS(=O)(=O)c2cccs2)cc1)c1ccc(O)cc1O	p97 ATPase inh 20 | p97 confirm 20
O=C(Nc1ccccn1)c1cccc(S(=O)(=O)N2CCCC2)c1	none (no result: zVAD death inh, Wee1 degr inh, p97 ATPase inh, TNF necrop inh, RBBP9 inh)
Cc1ccc(/C=C/C2=Cc3c(sc(NC(=O)CSc4n[nH]c(N)n4)c3C#N)C(C)(C)C2)o1	p97 ATPase inh 19 | p97 confirm 22
CN(C)/C=C/c1c([N+](=O)[O-])c2ccc(O)cc2n1-c1ccccc1	p97 ATPase inh 26 | p97 confirm inactive
Cc1ccc(S(=O)(=O)N/N=C\c2cc3c(cc2Br)OCO3)cc1	none
CCNc1nc(NC(C)(C)C)nc(N(CC)n2cnnc2)n1	none

From PubChem
